# According to ChEMBL document CHEMBL4354843, “Structure-Based Design of a Potent and Selective Covalent Inhibitor for SRC Kinase That Targets a P-Loop Cysteine” (J Med Chem, 2020):
# Legend:
# [1] = molecular target: Receptor tyrosine-protein kinase erbB-2 (Homo sapiens) (UniProt P04626); assay: Binding affinity to wild-type human partial length ERBB2 (K646 to V1225 residues) expressed in mammalian expression system assessed as residual binding level at 1 uM by Kinomescan method relative to control
# Method in brief: (§1)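 Active-site-directed competition binding panel of 468 kinases (KinomeScan), compound at 1 μM. The read-out is kinase remaining bound, given as a percentage of the DMSO control. […]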
# [2] = molecular target: Mitogen-activated protein kinase kinase kinase 14 (Homo sapiens) (UniProt Q99558); assay: Binding affinity to wild-type human partial length NIK (L318 to P947 residues) expressed in mammalian expression system assessed as residual binding level at 1 uM by Kinomescan method relative to control
# [3] = molecular target: Mitogen-activated protein kinase kinase kinase 11 (Homo sapiens) (UniProt Q16584); assay: Binding affinity to wild-type human partial length MLK3 (I77 to W399 residues) expressed in bacterial expression system assessed as residual binding level at 1 uM by Kinomescan method relative to control
# [4] = molecular target: Mitogen-activated protein kinase kinase kinase 20 (Homo sapiens) (UniProt Q9NYL2); assay: Binding affinity to wild-type human partial length ZAK (M1 to L331 residues) expressed in bacterial expression system assessed as residual binding level at 1 uM by Kinomescan method relative to control
# Method in brief: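 Active site-directed competition binding panel (KinomeScan, 468 kinases). Test compound at 1 μM. Read-out is kinase binding remaining versus DMSO control, expressed as percent of control. Scores above 35% are treated as weak binding.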
# [5] = molecular target: Serine/threonine-protein kinase LATS1 (Homo sapiens) (UniProt O95835); assay: Binding affinity to wild-type human partial length LATS1 (Q678 to V1130 residues) expressed in bacterial expression system assessed as residual binding level at 1 uM by Kinomescan method relative to control
# [6] = system: Epidermal growth factor receptor (Homo sapiens), P00533 [UNDEFINED MUTATION]; assay: Binding affinity to human partial length EGFR L747-E749del/A750P mutant expressed in bacterial expression system assessed as residual binding level at 1 uM by Kinomescan method relative to control
# Method in brief: (§2)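 KinomeScan active site-directed competition binding panel (468 kinases), compound tested at 1 μM. Result expressed as remaining kinase signal versus DMSO control (percent of control).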
# [7] = molecular target: Epidermal growth factor receptor (Homo sapiens) (UniProt P00533); assay: Binding affinity to wild-type human partial length EGFR (R669 to V1011 residues) expressed in bacterial expression system assessed as residual binding level at 1 uM by Kinomescan method relative to control
# [8] = molecular target: cGMP-dependent protein kinase 1 (Homo sapiens) (UniProt Q13976); assay: Binding affinity to wild-type human partial length PRKG1 (L339 to F686 residues) expressed in bacterial expression system assessed as residual binding level at 1 uM by Kinomescan method relative to control
# [9] = molecular target: Mitogen-activated protein kinase 13 (Homo sapiens) (UniProt O15264); assay: Binding affinity to wild-type human full length p38-delta (M1 to L365 residues) expressed in bacterial expression system assessed as residual binding level at 1 uM by Kinomescan method relative to control
# Chain of Mitogen-activated protein kinase 13 (Homo sapiens) (O15264 whole entry, the tested form may be a part): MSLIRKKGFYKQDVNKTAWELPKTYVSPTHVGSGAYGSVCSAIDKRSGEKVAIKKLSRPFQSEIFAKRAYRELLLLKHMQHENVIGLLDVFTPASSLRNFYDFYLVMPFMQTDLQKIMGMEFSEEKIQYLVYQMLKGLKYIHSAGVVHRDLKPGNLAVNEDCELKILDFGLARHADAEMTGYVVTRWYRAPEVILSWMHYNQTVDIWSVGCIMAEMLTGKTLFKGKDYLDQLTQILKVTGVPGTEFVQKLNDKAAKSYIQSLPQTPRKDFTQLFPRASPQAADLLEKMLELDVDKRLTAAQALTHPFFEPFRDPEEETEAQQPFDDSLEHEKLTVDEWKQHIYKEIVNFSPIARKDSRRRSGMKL
# [10] = system: Leucine-rich repeat serine/threonine-protein kinase 2 (Homo sapiens), Q5S007 [G2019S]; assay: Binding affinity to human partial length LRRK2 G2019S mutant (H970 to E2527 residues) expressed in mammalian expression system assessed as residual binding level at 1 uM by Kinomescan method relative to control; method in brief: as §2
# [11] = molecular target: Muscle, skeletal receptor tyrosine-protein kinase (Homo sapiens) (UniProt O15146); assay: Binding affinity to wild-type human partial length MUSK (M553 to V869 residues) expressed in bacterial expression system assessed as residual binding level at 1 uM by Kinomescan method relative to control
# Chain of Muscle, skeletal receptor tyrosine-protein kinase (Homo sapiens) (O15146 whole entry, the tested form may be a part): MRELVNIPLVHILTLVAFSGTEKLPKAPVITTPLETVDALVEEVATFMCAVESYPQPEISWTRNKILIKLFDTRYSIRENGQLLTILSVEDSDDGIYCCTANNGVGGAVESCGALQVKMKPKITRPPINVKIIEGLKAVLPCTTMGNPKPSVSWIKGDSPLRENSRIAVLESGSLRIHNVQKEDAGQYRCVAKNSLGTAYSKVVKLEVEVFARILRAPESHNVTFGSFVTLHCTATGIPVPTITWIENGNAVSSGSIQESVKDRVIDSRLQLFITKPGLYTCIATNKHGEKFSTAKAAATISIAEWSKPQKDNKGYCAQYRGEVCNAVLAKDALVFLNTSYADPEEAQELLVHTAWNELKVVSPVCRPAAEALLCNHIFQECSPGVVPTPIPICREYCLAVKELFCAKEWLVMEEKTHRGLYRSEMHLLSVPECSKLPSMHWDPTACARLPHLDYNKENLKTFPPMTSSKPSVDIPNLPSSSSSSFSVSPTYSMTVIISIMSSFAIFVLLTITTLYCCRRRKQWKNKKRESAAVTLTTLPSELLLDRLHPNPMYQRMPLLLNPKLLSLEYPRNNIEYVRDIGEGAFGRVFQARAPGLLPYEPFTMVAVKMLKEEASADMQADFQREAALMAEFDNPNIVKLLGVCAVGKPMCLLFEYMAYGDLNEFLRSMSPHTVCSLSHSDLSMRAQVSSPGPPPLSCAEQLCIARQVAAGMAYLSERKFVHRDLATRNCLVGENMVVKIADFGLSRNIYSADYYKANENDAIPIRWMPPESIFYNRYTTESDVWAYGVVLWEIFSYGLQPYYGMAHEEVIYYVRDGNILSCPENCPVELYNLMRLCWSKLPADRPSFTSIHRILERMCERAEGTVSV
# [12] = molecular target: Serine/threonine-protein kinase haspin (Homo sapiens) (UniProt Q8TF76); assay: Binding affinity to wild-type human partial length HASPIN (I452 to K798 residues) expressed in mammalian expression system assessed as residual binding level at 1 uM by Kinomescan method relative to control
# Chain of Serine/threonine-protein kinase haspin (Homo sapiens) (Q8TF76 whole entry, the tested form may be a part): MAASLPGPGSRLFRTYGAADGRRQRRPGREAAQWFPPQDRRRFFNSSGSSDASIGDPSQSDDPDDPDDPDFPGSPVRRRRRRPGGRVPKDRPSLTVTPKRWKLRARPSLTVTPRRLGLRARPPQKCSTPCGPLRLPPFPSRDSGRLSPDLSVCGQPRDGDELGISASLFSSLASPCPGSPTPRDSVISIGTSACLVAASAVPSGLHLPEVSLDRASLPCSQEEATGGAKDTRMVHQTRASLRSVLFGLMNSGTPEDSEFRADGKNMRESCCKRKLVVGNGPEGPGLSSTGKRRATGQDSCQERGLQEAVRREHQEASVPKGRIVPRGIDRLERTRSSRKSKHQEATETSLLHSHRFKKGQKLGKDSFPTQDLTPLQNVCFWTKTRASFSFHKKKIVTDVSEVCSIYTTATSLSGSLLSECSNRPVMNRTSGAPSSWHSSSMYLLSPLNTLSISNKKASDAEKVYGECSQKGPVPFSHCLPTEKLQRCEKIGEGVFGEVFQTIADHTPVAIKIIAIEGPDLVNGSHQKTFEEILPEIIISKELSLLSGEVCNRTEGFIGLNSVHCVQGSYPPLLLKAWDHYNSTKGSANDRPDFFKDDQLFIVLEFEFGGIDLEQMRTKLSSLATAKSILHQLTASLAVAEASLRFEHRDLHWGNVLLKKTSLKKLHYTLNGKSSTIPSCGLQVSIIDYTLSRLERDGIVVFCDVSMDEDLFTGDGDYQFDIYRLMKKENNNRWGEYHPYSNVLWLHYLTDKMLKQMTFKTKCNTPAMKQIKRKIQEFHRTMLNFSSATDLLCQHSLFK
# [13] = molecular target: Myosin-IIIa (Homo sapiens) (UniProt Q8NEV4); assay: Binding affinity to wild-type human partial length MYO3A (M1 to K338 residues) expressed in bacterial expression system assessed as residual binding level at 1 uM by Kinomescan method relative to control
# [14] = molecular target: Ephrin type-B receptor 3 (Homo sapiens) (UniProt P54753); assay: Binding affinity to wild-type human partial length EPHB3 (Q599 to T928 residues) expressed in bacterial expression system assessed as residual binding level at 1 uM by Kinomescan method relative to control; method in brief: as §1
# [15] = molecular target: Casein kinase I isoform epsilon (Homo sapiens) (UniProt P49674); assay: Binding affinity to wild-type human full length CSNK1E (M1 to K416 residues) expressed in bacterial expression system assessed as residual binding level at 1 uM by Kinomescan method relative to control
# Chain of Casein kinase I isoform epsilon (Homo sapiens) (P49674 whole entry, looked up, the tested form may be a part, canonical isoform): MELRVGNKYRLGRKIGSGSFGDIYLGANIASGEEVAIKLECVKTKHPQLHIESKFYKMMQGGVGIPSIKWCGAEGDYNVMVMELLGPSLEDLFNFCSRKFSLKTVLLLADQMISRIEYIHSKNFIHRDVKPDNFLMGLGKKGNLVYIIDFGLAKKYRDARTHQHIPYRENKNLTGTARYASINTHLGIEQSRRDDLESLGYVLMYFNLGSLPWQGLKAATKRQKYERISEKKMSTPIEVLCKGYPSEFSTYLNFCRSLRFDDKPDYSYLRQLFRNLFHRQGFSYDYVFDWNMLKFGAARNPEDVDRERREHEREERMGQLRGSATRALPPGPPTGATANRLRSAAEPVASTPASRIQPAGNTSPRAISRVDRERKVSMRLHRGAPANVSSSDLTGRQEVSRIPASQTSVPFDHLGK
# Method in brief: (§3)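 Active-site-directed KinomeScan competition binding panel covering 468 kinases, compound tested at 1 μM. Each readout is the kinase signal remaining with compound, expressed as a percentage of the DMSO control. […]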
# [16] = molecular target: G protein-coupled receptor kinase 3 (Homo sapiens) (UniProt P35626); assay: Binding affinity to wild-type human full length GRK3 (M1 to L688 residues) expressed in mammalian expression system assessed as residual binding level at 1 uM by Kinomescan method relative to control; method in brief: as §3
# Chain of G protein-coupled receptor kinase 3 (Homo sapiens) (P35626 whole entry, the tested form may be a part): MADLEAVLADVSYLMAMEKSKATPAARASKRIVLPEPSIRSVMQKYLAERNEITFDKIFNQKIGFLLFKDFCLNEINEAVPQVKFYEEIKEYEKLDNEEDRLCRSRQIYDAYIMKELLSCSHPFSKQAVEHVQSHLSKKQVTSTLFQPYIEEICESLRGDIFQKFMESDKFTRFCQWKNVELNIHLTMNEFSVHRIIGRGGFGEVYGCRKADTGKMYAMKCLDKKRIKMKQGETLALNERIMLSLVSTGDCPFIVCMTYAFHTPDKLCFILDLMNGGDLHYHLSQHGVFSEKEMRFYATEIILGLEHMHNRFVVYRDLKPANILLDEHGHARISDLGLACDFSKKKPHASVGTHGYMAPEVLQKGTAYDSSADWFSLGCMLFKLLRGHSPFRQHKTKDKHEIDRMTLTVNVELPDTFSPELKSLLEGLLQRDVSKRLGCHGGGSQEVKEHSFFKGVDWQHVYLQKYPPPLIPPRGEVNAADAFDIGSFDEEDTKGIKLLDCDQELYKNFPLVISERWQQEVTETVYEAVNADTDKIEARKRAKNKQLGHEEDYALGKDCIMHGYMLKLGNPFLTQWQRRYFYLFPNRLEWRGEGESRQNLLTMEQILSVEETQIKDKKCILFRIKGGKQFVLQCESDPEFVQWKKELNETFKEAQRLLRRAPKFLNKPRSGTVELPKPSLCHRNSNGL
# [17] = molecular target: Dual specificity protein kinase CLK2 (Homo sapiens) (UniProt P49760); assay: Binding affinity to wild-type human partial length CLK2 (D144 to R498 residues) expressed in bacterial expression system assessed as residual binding level at 1 uM by Kinomescan method relative to control
# [18] = molecular target: Focal adhesion kinase 1 (Homo sapiens) (UniProt Q05397); assay: Binding affinity to wild-type human partial length FAK (D402 to R696 residues) expressed in bacterial expression system assessed as residual binding level at 1 uM by Kinomescan method relative to control
# Chain of Focal adhesion kinase 1 (Homo sapiens) (Q05397 2-1052 limits assumed): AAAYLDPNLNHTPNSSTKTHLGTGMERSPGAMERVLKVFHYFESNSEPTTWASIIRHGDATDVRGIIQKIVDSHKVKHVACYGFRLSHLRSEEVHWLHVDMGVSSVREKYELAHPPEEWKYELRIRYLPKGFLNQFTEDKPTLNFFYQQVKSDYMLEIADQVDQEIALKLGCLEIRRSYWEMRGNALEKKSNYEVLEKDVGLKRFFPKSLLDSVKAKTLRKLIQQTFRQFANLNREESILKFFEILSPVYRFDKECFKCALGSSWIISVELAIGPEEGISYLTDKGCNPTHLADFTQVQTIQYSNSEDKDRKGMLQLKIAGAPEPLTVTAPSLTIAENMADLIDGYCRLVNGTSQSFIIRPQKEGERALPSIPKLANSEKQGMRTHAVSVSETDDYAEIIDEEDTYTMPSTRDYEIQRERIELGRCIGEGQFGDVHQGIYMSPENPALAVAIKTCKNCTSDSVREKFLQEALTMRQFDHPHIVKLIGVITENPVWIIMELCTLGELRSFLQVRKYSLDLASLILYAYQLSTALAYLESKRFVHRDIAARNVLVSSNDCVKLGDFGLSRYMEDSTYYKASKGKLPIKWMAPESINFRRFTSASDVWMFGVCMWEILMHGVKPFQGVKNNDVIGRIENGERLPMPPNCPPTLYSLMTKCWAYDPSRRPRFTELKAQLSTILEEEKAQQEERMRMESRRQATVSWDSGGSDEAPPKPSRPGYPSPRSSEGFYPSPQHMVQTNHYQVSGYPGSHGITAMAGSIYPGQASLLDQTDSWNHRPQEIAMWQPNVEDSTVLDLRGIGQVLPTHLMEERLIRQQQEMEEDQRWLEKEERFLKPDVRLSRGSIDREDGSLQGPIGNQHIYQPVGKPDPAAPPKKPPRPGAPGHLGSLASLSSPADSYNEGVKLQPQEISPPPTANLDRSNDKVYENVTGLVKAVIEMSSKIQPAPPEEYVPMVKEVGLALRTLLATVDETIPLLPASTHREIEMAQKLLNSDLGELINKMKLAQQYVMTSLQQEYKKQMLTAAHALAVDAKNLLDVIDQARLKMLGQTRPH
# [19] = molecular target: Ephrin type-A receptor 2 (Homo sapiens) (UniProt P29317); assay: Binding affinity to wild-type human partial length EPHA2 (T593 to V891 residues) expressed in bacterial expression system assessed as residual binding level at 1 uM by Kinomescan method relative to control
# [20] = molecular target: Wee1-like protein kinase (Homo sapiens) (UniProt P30291); assay: Binding affinity to wild-type human partial length WEE1 (M291 to K575 residues) expressed in bacterial expression system assessed as residual binding level at 1 uM by Kinomescan method relative to control
# Chain of Wee1-like protein kinase (Homo sapiens) (P30291 whole entry, looked up, the tested form may be a part): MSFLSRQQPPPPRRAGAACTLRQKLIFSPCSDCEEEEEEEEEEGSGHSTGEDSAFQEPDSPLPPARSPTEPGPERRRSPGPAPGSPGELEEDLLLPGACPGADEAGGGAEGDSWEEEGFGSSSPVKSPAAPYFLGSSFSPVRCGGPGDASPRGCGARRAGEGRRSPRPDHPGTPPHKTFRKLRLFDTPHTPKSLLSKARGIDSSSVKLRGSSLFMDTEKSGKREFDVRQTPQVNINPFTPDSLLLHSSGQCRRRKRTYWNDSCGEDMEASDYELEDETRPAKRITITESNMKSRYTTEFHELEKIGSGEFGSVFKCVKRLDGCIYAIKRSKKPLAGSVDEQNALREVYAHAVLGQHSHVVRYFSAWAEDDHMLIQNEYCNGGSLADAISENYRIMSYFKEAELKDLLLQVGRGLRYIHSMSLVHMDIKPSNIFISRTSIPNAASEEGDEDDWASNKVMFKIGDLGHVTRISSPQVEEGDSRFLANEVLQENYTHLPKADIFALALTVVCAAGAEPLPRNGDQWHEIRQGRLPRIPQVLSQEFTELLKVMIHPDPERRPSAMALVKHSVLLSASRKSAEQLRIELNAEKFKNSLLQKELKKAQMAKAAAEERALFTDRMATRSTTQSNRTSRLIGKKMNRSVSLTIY
# [21] = molecular target: Protein kinase C theta type (Homo sapiens) (UniProt Q04759); assay: Binding affinity to wild-type human partial length PRKCQ (L350 to S706 residues) expressed in bacterial expression system assessed as residual binding level at 1 uM by Kinomescan method relative to control; method in brief: as §1
# [22] = molecular target: Activin receptor type-2B (Homo sapiens) (UniProt Q13705); assay: Binding affinity to wild-type human ACVR2B (H169 to D504 residues) expressed in bacterial expression system assessed as residual binding level at 1 uM by Kinomescan method relative to control; method in brief: as §3
structure (smiles),measurement,setting,value
C=CC(=O)Nc1ccccc1Nc1nc(Nc2ccc(N3CCN(C)CC3)cc2)ncc1C(=O)Nc1c(C)cccc1Cl,Activity,[1],63%
same,Activity,[2],100%
same,Activity,[3],100%
same,Activity,[4],98%
same,Activity,[5],100%
same,Activity,[6],66%
same,Activity,[7],80%
same,Activity,[8],100%
same,Activity,[9],100%
same,Activity,[10],100%
same,Activity,[11],100%
same,Activity,[12],100%
same,Activity,[13],100%
same,Activity,[14],97%
same,Activity,[15],100%
same,Activity,[16],100%
same,Activity,[17],100%
same,Activity,[18],100%
same,Activity,[19],100%
same,Activity,[20],100%
same,Activity,[21],86%
same,Activity,[22],100%
